Reference: ChEMBL document CHEMBL1125349 (J Med Chem, 1992)
Non-standard residues stand in square brackets, D forms with d. Residues, ends and D or L forms follow the SMILES beside them. Ava = NCCCCC(=O)O

Legend:
Neuromedin-K receptor = target: T1, Neuromedin-K receptor (Rattus norvegicus, UniProt P16177); assay: In vitro agonistic activity against tachykinin receptor 3 of everted rat protal vein.; format: functional
T1 sequence (P16177 whole entry): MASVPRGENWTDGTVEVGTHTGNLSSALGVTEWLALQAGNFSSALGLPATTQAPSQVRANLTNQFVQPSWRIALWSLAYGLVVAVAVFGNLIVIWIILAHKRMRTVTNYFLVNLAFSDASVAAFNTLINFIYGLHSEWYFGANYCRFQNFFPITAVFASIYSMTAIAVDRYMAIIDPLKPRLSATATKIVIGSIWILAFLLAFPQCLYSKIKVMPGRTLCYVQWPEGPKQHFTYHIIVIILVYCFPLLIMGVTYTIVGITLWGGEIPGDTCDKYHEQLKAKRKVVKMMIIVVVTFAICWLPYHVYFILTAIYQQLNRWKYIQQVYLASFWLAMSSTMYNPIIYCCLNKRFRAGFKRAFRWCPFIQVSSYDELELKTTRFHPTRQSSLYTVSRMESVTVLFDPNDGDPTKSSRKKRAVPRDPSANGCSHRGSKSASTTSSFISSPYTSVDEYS
Summary of the method: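 Everted isolated portal vein segments from male AH/A rats, 3-mL baths at 37 °C, 0.5 g resting tension, modified Krebs-Henseleit medium, isotonic contractions. […] Equipotent molar ratios were calculated and related to the reference agonist's mean EC50.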

Substance-K receptor = target: T2, Substance-K receptor (Rattus norvegicus, UniProt P16610); assay: In vitro agonistic activity against tachykinin receptor 2 of rat colon muscularis mucosae.; format: functional
T2 sequence (P16610 whole entry): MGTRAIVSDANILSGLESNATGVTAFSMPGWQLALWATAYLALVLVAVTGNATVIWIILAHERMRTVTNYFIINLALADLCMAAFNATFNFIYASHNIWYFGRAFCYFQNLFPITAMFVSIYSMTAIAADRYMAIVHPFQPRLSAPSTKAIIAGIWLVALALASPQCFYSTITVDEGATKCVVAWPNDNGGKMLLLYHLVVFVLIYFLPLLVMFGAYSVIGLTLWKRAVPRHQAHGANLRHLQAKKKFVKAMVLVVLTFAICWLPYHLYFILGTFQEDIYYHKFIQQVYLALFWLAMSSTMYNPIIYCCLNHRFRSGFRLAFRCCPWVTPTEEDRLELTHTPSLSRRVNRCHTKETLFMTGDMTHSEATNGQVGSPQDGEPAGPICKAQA
Summary of the method: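 Colon muscularis mucosae from male AH/A rats (250-350 g), 3-mL baths, 0.5 g resting tension, 35 °C, with atropine, mepyramine, methysergide and indomethacin (1 µM each). Isotonic contraction was recorded.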

Substance-P receptor = Substance-P receptor (Cavia porcellus, UniProt P30547); assay: In vitro agonistic activity against tachykinin receptor 1 of guinea pig ileum longitudinal smooth muscle.; format: functional, tissue-based
Sequence of Substance-P receptor (P30547 whole entry): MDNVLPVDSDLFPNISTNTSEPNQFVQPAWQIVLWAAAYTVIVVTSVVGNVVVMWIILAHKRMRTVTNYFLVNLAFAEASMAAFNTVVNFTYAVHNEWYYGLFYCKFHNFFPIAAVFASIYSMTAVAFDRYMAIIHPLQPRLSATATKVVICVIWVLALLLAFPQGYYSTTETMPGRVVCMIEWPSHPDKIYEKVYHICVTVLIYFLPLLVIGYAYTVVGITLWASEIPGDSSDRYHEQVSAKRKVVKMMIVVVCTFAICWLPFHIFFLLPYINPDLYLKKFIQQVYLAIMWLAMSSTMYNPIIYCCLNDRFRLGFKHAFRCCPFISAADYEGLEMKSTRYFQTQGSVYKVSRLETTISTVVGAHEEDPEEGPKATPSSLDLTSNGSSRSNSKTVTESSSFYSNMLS

Compound | EC50 (Neuromedin-K receptor) [nM] | EC50 (Substance-K receptor) [nM] | EC50 (Substance-P receptor) [nM]
CSCC[C@H](NC(=O)[C@H](CC(C)C)N1CC2CCN(C(=O)[C@H](Cc3ccccc3)NC(=O)[C@H](Cc3ccccc3)NC(=O)[C@H](CO)NC(=O)[C@H](CC(=O)O)NC(=O)[C@@H](N)CCCCN)C2C1=O)C(N)=O (stereo not given in full) | 2630 | 45 | 1030
CSCC[C@H](NC(=O)[C@@H](CC(C)C)N1C[C@H]2CCN(C(=O)[C@H](Cc3ccccc3)NC(=O)[C@H](Cc3ccccc3)NC(=O)CCCCN)[C@H]2C1=O)C(N)=O | > 47000 | 2100 | 5230
CSCC[C@H](NC(=O)[C@@H](CC(C)C)N1C[C@@H]2CCN(C(=O)[C@H](Cc3ccccc3)NC(=O)[C@H](Cc3ccccc3)NC(=O)CCCCN)[C@@H]2C1=O)C(N)=O | > 30000 | 566 | 3730
CSCC[C@H](NC(=O)[C@H](CC(C)C)N1C[C@@H]2CCN(C(=O)[C@H](Cc3ccccc3)NC(=O)[C@H](Cc3ccccc3)NC(=O)CCCCN)[C@@H]2C1=O)C(N)=O | > 8220 | 1190 | 37700
CSCC[C@H](NC(=O)[C@H](CC(C)C)N1CCC(NC(=O)[C@H](Cc2ccccc2)NC(=O)[C@H](Cc2ccccc2)NC(=O)CCCCN)C1=O)C(N)=O (stereo not given in full) | 10600 | 62 | 86
CSCC[C@H](NC(=O)[C@H](CC(C)C)N1CC[C@@H](NC(=O)[C@@H](NC(=O)[C@H](Cc2ccccc2)NC(=O)[C@H](CO)NC(=O)[C@H](CC(=O)O)NC(=O)[C@@H](N)CCCCN)C(C)C)C1=O)C(N)=O | 1180 | 3.7 | 4240
CSCC[C@H](NC(=O)[C@H](CC(C)C)NC(=O)[C@H]1CCCN1C(=O)[C@H](Cc1ccccc1)NC(=O)[C@H](Cc1ccccc1)NC(=O)CCCCN)C(N)=O | > 30000 | 92 | 830
CSCC[C@H](NC(=O)[C@H](CC(C)C)NC(=O)CNC(=O)[C@@H](NC(=O)[C@H](Cc1ccccc1)NC(=O)CCCCN)C(C)C)C(N)=O (H-[Ava]FVGLM-NH2) |  | 94 | 86
CSCC[C@H](NC(=O)[C@H](CC(C)C)NC(=O)CNC(=O)[C@H](Cc1ccccc1)NC(=O)[C@H](Cc1ccccc1)NC(=O)[C@H](CCC(N)=O)NC(=O)[C@H](CCC(N)=O)NC(=O)[C@@H]1CCCN1C(=O)[C@H](CCCCN)NC(=O)[C@@H]1CCCN1C(=O)[C@@H](N)CCCN=C(N)N)C(N)=O [SUBSTANCE P] | 7500 |  | 
CSCC[C@H](NC(=O)[C@H](CC(C)C)N1CC2CCN(C(=O)[C@@H](NC(=O)[C@H](Cc3ccccc3)NC(=O)[C@H](CO)NC(=O)[C@H](CC(=O)O)NC(=O)[C@@H](N)CCCCN)C(C)C)C2C1=O)C(N)=O (stereo not given in full) | 2720 | 59 | 1130
CSCC[C@H](NC(=O)[C@H](CC(C)C)NC(=O)CNC(=O)[C@@H](NC(=O)[C@H](Cc1ccccc1)NC(=O)[C@H](Cc1ccccc1)NC(=O)[C@H](CC(=O)O)NC(=O)[C@H](Cc1c[nH]cn1)NC(=O)[C@H](CCSC)NC(=O)[C@@H](N)CC(=O)O)C(C)C)C(N)=O [NEUROKININ B] | 6.3 |  | 68
CSCC[C@H](NC(=O)[C@H](CC(C)C)N1CC[C@]2(CCCN2C(=O)[C@H](Cc2ccccc2)NC(=O)[C@H](Cc2ccccc2)NC(=O)CCCCN)C1=O)C(N)=O |  | 1390 | 307
CSCC[C@H](NC(=O)[C@H](CC(C)C)N1C[C@H]2CCN(C(=O)[C@H](Cc3ccccc3)NC(=O)[C@H](Cc3ccccc3)NC(=O)CCCCN)[C@H]2C1=O)C(N)=O | > 18000 | 15 | 545

More lines, in order of falling EC50 (Substance-P receptor), values ahead:

EC50 (Neuromedin-K receptor) [nM] | EC50 (Substance-K receptor) [nM] | EC50 (Substance-P receptor) [nM] | Compound
870 | 3 | 61 | CSCC[C@H](NC(=O)[C@H](CC(C)C)NC(=O)CNC(=O)[C@@H](NC(=O)[C@H](Cc1ccccc1)NC(=O)[C@H](CO)NC(=O)[C@H](CC(=O)O)NC(=O)[C@@H](N)CCCCN)C(C)C)C(N)=O
857 | 33 | 45 | H-KDSFFGLM-NH2
 | 1.3 | 44 | CSCC[C@H](NC(=O)[C@H](CC(C)C)N1CCC(NC(=O)[C@@H](NC(=O)[C@H](Cc2ccccc2)NC(=O)[C@H](CO)NC(=O)[C@H](CC(=O)O)NC(=O)[C@H](CCCCN)NC(C)=O)C(C)C)C1=O)C(N)=O (stereo not given in full)
11300 | 1190 | 38 | CSCC[C@H](NC(=O)[C@H](CC(C)C)NC(=O)CNC(=O)[C@H](Cc1ccccc1)NC(=O)[C@H](Cc1ccccc1)NC(=O)CCCCN)C(N)=O (H-[Ava]FFGLM-NH2)
563 |  | 13.7 | CSCC[C@H](NC(=O)[C@H](CC(C)C)NC(=O)CNC(=O)[C@@H](NC(=O)[C@H](Cc1ccccc1)NC(=O)[C@H](CO)NC(=O)[C@H](CC(=O)O)NC(=O)[C@@H](NC(=O)[C@H](CCCCN)NC(=O)[C@@H](N)Cc1cnc[nH]1)[C@@H](C)O)C(C)C)C(N)=O [NEUROKININ A]
> 10000 | 13000 | 13.4 | CSCC[C@H](NC(=O)[C@H](CC(C)C)NC(=O)[C@@H]1CCCN1C(=O)[C@H](Cc1ccccc1)NC(=O)[C@H](Cc1ccccc1)NC(=O)CCCCN)C(N)=O
